In publication PMC4436074 (mBio, 2015):
Structures can show the parent of a compound that is named as a salt. Where two headings read alike, the source gives them in different places.

Key:
FITC-XIP (S. mutans) = assay: fluorescence polarisation
ComR [1] = target: T1, ComR (Streptococcus mutans serotype c, UniProt Q8DWI6); assay type: binding, S. mutans; conditions: read-out: ComR Avg % inhibition
T1 sequence (Q8DWI6 1-304): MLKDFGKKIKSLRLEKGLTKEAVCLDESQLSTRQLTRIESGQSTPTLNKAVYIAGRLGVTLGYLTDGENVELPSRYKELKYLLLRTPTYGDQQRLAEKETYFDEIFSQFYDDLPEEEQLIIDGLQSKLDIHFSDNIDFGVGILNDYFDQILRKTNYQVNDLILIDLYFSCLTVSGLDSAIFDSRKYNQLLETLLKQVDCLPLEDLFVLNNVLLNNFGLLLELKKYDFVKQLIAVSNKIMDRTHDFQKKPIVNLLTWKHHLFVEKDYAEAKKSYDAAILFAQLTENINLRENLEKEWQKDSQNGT

Rgg3 = assay type: binding, Streptococcus pyogenes; conditions: HTS, duplicate; 0.1 µl of 10 mM compound in 30 µl; 180 nM His6-Sumo-Rgg3, 10 nM FITC-SHP2-C8
In short: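 Approved-drug library (1,280 compounds, DMSO stocks) pinned into assay mix of 1× PBS, 0.1 mg/ml BSA, 0.01% Triton X-100 and 5 mM DTT. Plates were shaken 20 s, then held 15 min at room temperature, and polarization was read at ex 485/em 535 nm. Each plate had 32 DMSO negative-control wells and 32 unlabeled SHP2-C8 (1 mM stock) positive-control wells. % inhibition was scaled between the per-plate control means, and plate Z′ was computed.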

[2] = tested on: Rgg2/3-regulated promoter Pshp2-luxAB (BNL148); assay: Pshp2-luxAB luciferase reporter assay, strain BNL148, sSHP2-C8 induced; assay type: cell-based, S. pyogenes; conditions: for IC50: Streptococcus pyogenes; for inhibition of SHP-induced light production (transcription): 10 µM compound with 10 nM SHP2-C8, BNL148
[3] = tested on: Rgg-SHP quorum-sensing pathway, Pshp-luxAB; assay: Pshp-luxAB reporter in S. agalactiae A909; assay type: cell-based; conditions: S. agalactiae (GBS), 5 µM antagonist
In short: (§1)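 Reporter strains carry shp-promoter–luxAB fusions on a pLZ12-spec plasmid: Pshp1520 in GBS A909, Pshp2 in GGS, Pshp3 in S. porcinus. S. porcinus was given synthetic SHP. Strains grown in CDM to OD600 0.1 and exposed to 5 µM antagonist. Decanal (1% in mineral oil) supplied as vapour. OD600 and luminescence read at 37°C every 15 min for 8 h; relative luminescence taken as maximum cps/OD600.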

RopB = assay: PspeB-luxAB reporter, NZ131; assay type: cell-based, S. pyogenes; conditions: C medium; 10 µM CsA or valspodar; 300 mM NaCl
In short: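 PspeB-luxAB reporter (speB upstream region–luxAB, integrated) grown in C medium to exponential phase (OD600 0.1). Test compound added at 10 µM; 300 mM NaCl used as the suppressing condition. Decanal vapour supplied; 37°C with shaking. OD600 and luminescence read every 15 min for 8 h; relative luminescence taken as maximum cps/OD600.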

[4] = tested on: Rgg-SHP quorum-sensing pathway, Pshp-luxAB; assay: Pshp-luxAB reporter in S. dysgalactiae GGS-LT1; assay type: cell-based; conditions: 5 µM antagonist
In short: as §1

[5] = tested on: ComR-XIP QS system, PsigX-luxAB; assay: PsigX-luxAB reporter; assay type: cell-based, S. pyogenes; conditions: 10 µM compound, 100 nM XIP, MGAS315(pWAR200)
In short: (§2)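 PsigX-luxAB reporter strains grown in CDM to OD600 0.1 and incubated with 10 µM test compound plus 100 nM XIP. Decanal (1% in mineral oil) supplied as vapour; sealed plate shaken at 37°C. OD600 and luminescence read every 15 min for 8 h; relative luminescence taken as maximum cps/OD600.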

ComR [6] = target: T1, ComR; assay type: binding, S. mutans; conditions: competition with FITC-XIP
[7] = tested on: ComR-XIP QS system, PsigX-luxAB; assay: PsigX-luxAB reporter; assay type: cell-based, S. mutans; conditions: 10 µM compound, 100 nM XIP, UA159(pWAR304)
In short: as §2

S. pyogenes cultures = assay: Bacterial growth curves; assay type: cell-based; conditions: 10 µM compound with 10 nM sSHP2-C8, 37°C
In short: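 S. pyogenes grown at 37°C in chemically defined medium (CDM) to OD600 0.1, then given 10 nM SHP2-C8 alone or with 10 µM test compound. OD600 read every 30 min for 8 h.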

[8] = tested on: Rgg-SHP quorum-sensing pathway, Pshp-luxAB; assay: Pshp-luxAB reporter in S. porcinus NCTC 10999; assay type: cell-based; conditions: 5 µM antagonist
In short: as §1

[9] = tested on: S. pyogenes strain NZ131 biofilm; assay: SHP-dependent biofilm assay, crystal violet staining, strain NZ131; assay type: cell-based; conditions: 10 nM SHP2-C8, 20 h
In short: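 NZ131 grown overnight in THY at 30°C, diluted 1:100 into CDM, grown at 37°C to late exponential phase, back-diluted to OD600 0.02 in CDM with 10 nM SHP2-C8 and 2-fold dilutions of test compound (5 to 0.156 µM); 0.1% DMSO controls. At OD600 ~0.1 plated in duplicate, 20 h at 37°C, 5% CO2. Saline wash, dry-fixed, 0.2% crystal violet, A595; ≥3 independent experiments, standard errors.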

Rgg2 = assay: Pshp2-luxAB luciferase reporter assay, Δrgg3 strain BNL178; assay type: cell-based, S. pyogenes
In short: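 Pshp2-luxAB reporter strains grown in CDM to exponential phase (OD600 0.1). Cultures dispensed into wells with 10 nM SHP2-C8 alone or with test compound: 10 µM for the Δrgg3 strain BNL178, 5 µM CsA for the other strains. Decanal (1% in mineral oil) supplied as vapour; plate sealed and shaken continuously at 37°C. OD600 and luminescence read every 15 min for 8 h; relative luminescence taken as maximum cps/OD600.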

[10] = target: FITC-SHP2-C8 (Streptococcus pyogenes); assay: fluorescence polarisation
[11] = target: His6-SUMO-Rgg3 (Streptococcus pyogenes); assay: fluorescence polarisation
[12] = read-out: IC50, luciferase assay dose-response

His6-ComR (S. mutans UA159) (receptor)
Kd (FITC-XIP (S. mutans)): 1 µM

CC(C)(C)NC(=O)[C@@H]1C[C@@H]2CCCC[C@@H]2CN1C[C@@H](O)[C@H](Cc1ccccc1)NC(=O)[C@H](CC(N)=O)NC(=O)c1ccc2ccccc2n1 [Saquinavir mesylate]
inhibition (ComR [1]): 13% | Rgg3 Avg % inhibition (Rgg3): 84% | IC50 [2, 12]: > 10000 nM

CCCc1nc2c(C)cc(-c3nc4ccccc4n3C)cc2n1Cc1ccc(-c2ccccc2C(=O)O)cc1 [Telmisartan]
inhibition (ComR [1]): 3% | Rgg3 Avg % inhibition (Rgg3): 99% | inhibition of SHP-induced light production (transcription) [2]: less than 50%

C/C=C/C[C@@H](C)C(=O)[C@H]1C(=O)N[C@@H](C(C)C)C(=O)N(C)CC(=O)N(C)[C@@H](CC(C)C)C(=O)N[C@@H](C(C)C)C(=O)N(C)[C@@H](CC(C)C)C(=O)N[C@@H](C)C(=O)N[C@H](C)C(=O)N(C)[C@@H](CC(C)C)C(=O)N(C)[C@@H](CC(C)C)C(=O)N(C)[C@@H](C(C)C)C(=O)N1C [Valspodar, [3′-keto-Bmt1-Val2]-cyclosporine]
fold inhibition of light production [3]: at least 5 fold | effect on activation of PspeB (luciferase activity) (RopB): unable to block activation of PspeB | fold inhibition of light production [4]: at least 5 fold | effect on light production of PsigX-luxAB [5]: not affected | binding to ComR (ComR [6]): did not bind to ComR | effect on light production of PsigX-luxAB [7]: not affected | effect on culture growth (S. pyogenes cultures): do not display toxic effects on GAS growth | fold inhibition of light production ([8]; S. porcinus (GES), sSHP stimulated): at least 5 fold | effect on the S. porcinus strain (in words) ([8]; S. porcinus): only a moderate effect | concentration sufficient to prevent SHP-dependent biofilm development [9]: 0.312 µM | inhibition of SHP-induced light production (transcription) [2]: completely abolished light production | IC50 ([2]; read-out: IC50 (nM), luciferase assay dose-response): 252 nM | IC50 [2, 12]: 500 nM | inhibition of transcription in strain with only Rgg2 present (Rgg2): effective at inhibiting transcription

CCCc1nc(C(C)(C)O)c(C(=O)O)n1Cc1ccc(-c2ccccc2-c2nnn[nH]2)cc1 [Olmesartan]
inhibition (ComR [1]): 1% | Rgg3 Avg % inhibition (Rgg3): 73% | inhibition of SHP-induced light production (transcription) [2]: less than 50%

CCC(C)(C)C(=O)O[C@H]1C[C@@H](C)C=C2C=C[C@H](C)[C@H](CC[C@@H]3C[C@@H](O)CC(=O)O3)[C@H]21 [Simvastatin]
inhibition (ComR [1]): 10% | Rgg3 Avg % inhibition (Rgg3): 85% | effect on culture growth (S. pyogenes cultures): inhibited culture growth | inhibition of SHP-induced light production (transcription) [2]: less than 50% | IC50 [2, 12]: > 10000 nM

His6-SUMO-Rgg3 (receptor)
Kd [10]: 0.16 µM

[Cl-].[Na+] [NaCl]
effect on activation of PspeB (luciferase activity) (RopB): abolished luciferase activity

DILIIVGG [SHP2-C8 (unlabeled synthetic peptide)]
Kd [11]: 0.22 µM
